Test: Toxicity liver stage against HepG2, at 10uM
Type: cell-based
Parameters: test concentration 10 uM, cell line HepG2-A16-CD81EGFP
Conditions: human, HepG2-A16-CD81EGFP cells; read-out: INHIBITION
Procedure, shortened: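 Uninfected HepG2-A16-CD81EGFP cells, 3 × 10^3 per well, 1536-well, plated on prespotted compound at 10 μM final, parasite-free screening media added to match infected plates; puromycin 10 μM positive, DMSO 0.5% negative; run in parallel with 48 h PbLuc assay at 37 °C, 5% CO2; viability by CellTiter-Glo luminescence, normalized to controls.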

**Q.** Which cytotoxicity at 10 µM does the source give for O=c1[nH]cc(N2CCCCCC2)c(=O)[nH]1 here?
**A.** 3.46%

**Q.** With O=C1COC[C@H]([C@H](O)c2ccc(NC(=O)c3cccnc3)cc2)N1 as the compound, how does the cytotoxicity at 10 µM read?
**A.** 0.317%

**Q.** With CN(C)C(=O)CN1CCC2(CCN(S(C)(=O)=O)CC2)C1=O as the compound, how does the cytotoxicity at 10 µM read?
**A.** 2.2%

**Q.** With CC(=O)N1CCOCC2(C1)CN(S(C)(=O)=O)CCO2 (stereo not drawn) as the compound, how does the cytotoxicity at 10 µM read?
**A.** 2.84%

**Q.** With CCS(=O)(=O)N1C[C@@H](c2nnc(C)o2)C[C@H]2OCC[C@H]21 as the compound, how does the cytotoxicity at 10 µM read?
**A.** 1.36%

**Q.** With Cn1c2c(c(=O)n1C)CN(S(=O)(=O)c1cccs1)CCC2 as the compound, how does the cytotoxicity at 10 µM read?
**A.** 8.98%

**Q.** Which cytotoxicity at 10 µM does the source give for Cc1ccc(C(=O)N2CCCc3c(c(=O)n(C)n3C)C2)o1 here?
**A.** 5.92%

**Q.** For CC(C)N1CCO[C@H]2CN(S(=O)(=O)c3ccc(C#N)cc3)C[C@H]21, which cytotoxicity at 10 µM is on record?
**A.** 7.55%

**Q.** For Cc1ccoc1C(=O)N1CC[C@@]2(C[C@H](NS(C)(=O)=O)CCO2)C1, which cytotoxicity at 10 µM is on record?
**A.** 7.43%

**Q.** For COCCC1COC2(CCN(C(=O)CC3CCCC3)CC2)C1 (stereo not drawn), which cytotoxicity at 10 µM is on record?
**A.** -2.46%

**Q.** Which cytotoxicity at 10 µM does the source give for Cc1cncc(C(=O)N2CCCC3(CCCN3S(C)(=O)=O)C2)c1 (stereo not drawn) here?
**A.** -152%

**Q.** With CCC1=N[C@@]2(CC[C@@H]3CN(C(=O)NCC(C)C)C[C@@H]32)C(=O)N1CC1CC1 as the compound, how does the cytotoxicity at 10 µM read?
**A.** 9.61%

**Q.** With O=C(c1ccnnc1)N1C[C@@H](OCC2CCCC2)[C@H]2OCCC[C@H]21 as the compound, how does the cytotoxicity at 10 µM read?
**A.** -11.8%

**Q.** Which cytotoxicity at 10 µM does the source give for NC(=O)CN1CCC(c2noc3cc(F)ccc23)CC1 here?
**A.** 5.47%

**Q.** Which cytotoxicity at 10 µM does the source give for c1cc(C2CCN(C3CCCCC3)C2)n[nH]1 (stereo not drawn) here?
**A.** 1.65%

**Q.** Which cytotoxicity at 10 µM does the source give for Cc1ncc(-c2ccncc2)c(C2CCCN(C(=O)c3ccno3)C2)n1 (stereo not drawn) here?
**A.** 11.9%

**Q.** With CC(=O)N1CCN(c2cc(C3CN(C)CCO3)nc(C)n2)CC1 (stereo not drawn) as the compound, how does the cytotoxicity at 10 µM read?
**A.** 1.05%

**Q.** Which cytotoxicity at 10 µM does the source give for CNS(=O)(=O)CC(=O)N1CCC(c2cc3ccccc3[nH]2)CC1 here?
**A.** 3.12%

**Q.** Which cytotoxicity at 10 µM does the source give for Cn1cc(C2CCCN2C(=O)CCCc2nc3ccccc3[nH]2)cn1 (stereo not drawn) here?
**A.** 2.35%

**Q.** With CCc1nnsc1C(=O)NC(CC(C)C)C(=O)OC (stereo not drawn) as the compound, how does the cytotoxicity at 10 µM read?
**A.** 11.4%

**Q.** Which cytotoxicity at 10 µM does the source give for Cc1cc(C)c(C(=O)N(C)CCN(C)C(=O)c2[nH]c(C)cc2C)[nH]1 here?
**A.** -1.91%

**Q.** With CCSc1cc(C(=O)N(C(C)C)C2CC2)ccn1 as the compound, how does the cytotoxicity at 10 µM read?
**A.** 6.27%

**Q.** For CC1(C)CN(C(CNS(N)(=O)=O)c2ccc(Cl)cc2)CCO1 (stereo not drawn), which cytotoxicity at 10 µM is on record?
**A.** 6.88%

**Q.** For Cc1cc(N2CCN(C(=O)c3cn(C)c4ccccc34)CC2)nc(C)n1, which cytotoxicity at 10 µM is on record?
**A.** -1.96%

**Q.** With CCn1nc2c(cc1=O)CN(Cc1cc(C)on1)CC2 as the compound, how does the cytotoxicity at 10 µM read?
**A.** 0.341%

**Q.** For O=C(NCC1(N2CCOCC2)CCSC1)Nc1cn[nH]c1 (stereo not drawn), which cytotoxicity at 10 µM is on record?
**A.** 9.37%

**Q.** Which cytotoxicity at 10 µM does the source give for CCN(CC)C(=O)CSc1ccc(C(F)(F)F)cn1 here?
**A.** 12.7%

**Q.** With CN1CCN(S(=O)(=O)c2ncn(C)c2Cl)CC1 as the compound, how does the cytotoxicity at 10 µM read?
**A.** 6.84%

**Q.** For Cc1ccc(C(=O)NC2CCN(Cc3nc(CC(C)C)no3)CC2)s1, which cytotoxicity at 10 µM is on record?
**A.** 7.61%

**Q.** For CC(C)C(NC(=O)Nc1ccc(F)cc1)C(=O)N(C)C (stereo not drawn), which cytotoxicity at 10 µM is on record?
**A.** -10.9%

**Q.** For CCOc1cc(C)nc(N2CCN(C(C)c3nc(C)no3)CC2)n1 (stereo not drawn), which cytotoxicity at 10 µM is on record?
**A.** -1.67%

**Q.** Which cytotoxicity at 10 µM does the source give for CCCc1nn(C2CCN(C3CC3)C2=O)c(=O)o1 (stereo not drawn) here?
**A.** -13.7%

**Q.** With Cc1nn(C)c(C)c1CCC(=O)N1CCc2sccc2C1 as the compound, how does the cytotoxicity at 10 µM read?
**A.** 16.3%

**Q.** With CC(c1nc(C(C)(C)C)no1)N1CCC(N2CCCC2)CC1 (stereo not drawn) as the compound, how does the cytotoxicity at 10 µM read?
**A.** 3.63%

**Q.** Which cytotoxicity at 10 µM does the source give for COCC1CCCN(C(=O)c2ccccc2NCc2cccnc2)C1 (stereo not drawn) here?
**A.** 8.47%

**Q.** For CC(=O)N(C)c1nc(Cn2nnnc2C(C)C)cs1, which cytotoxicity at 10 µM is on record?
**A.** -2.01%

**Q.** With Cc1cc(Cl)c(C)c(S(=O)(=O)N2CCN(Cc3ccccn3)CC2)c1Cl as the compound, how does the cytotoxicity at 10 µM read?
**A.** -7.06%

**Q.** With O=S(=O)(CC1CCCCC1)NCc1ccc(O)nc1 as the compound, how does the cytotoxicity at 10 µM read?
**A.** 5.27%

**Q.** Which cytotoxicity at 10 µM does the source give for CCOc1ccccc1CSc1nnc(CC2CCS(=O)(=O)C2)n1C (stereo not drawn) here?
**A.** 10.7%

**Q.** With Cc1cc(OCC(=O)NC(C)c2ccc(N3CCOCC3)cc2)no1 (stereo not drawn) as the compound, how does the cytotoxicity at 10 µM read?
**A.** -12.9%

**Q.** With CN1[C@H](CN2CCCC2)C[C@@H]2CN(C(=O)c3cnccn3)CC[C@@H]21 as the compound, how does the cytotoxicity at 10 µM read?
**A.** 10.6%

**Q.** Which cytotoxicity at 10 µM does the source give for Cc1ccc(C(=O)N2CCC3(CCCN(c4ccc(C)nn4)C3)C2)cn1 (stereo not drawn) here?
**A.** -112%

**Q.** For CS(=O)(=O)NCc1noc2c1CN(C(=O)C1CCC1)CC2, which cytotoxicity at 10 µM is on record?
**A.** -105%

**Q.** For CN(C)C(=O)CN1CCC2(CCCN(Cc3ccsc3)C2)C1=O (stereo not drawn), which cytotoxicity at 10 µM is on record?
**A.** -106%

**Q.** For Cc1nc([C@@H]2C[C@@H]3CCN(C(=O)c4ccsc4)C[C@H]3O2)no1, which cytotoxicity at 10 µM is on record?
**A.** -8.44%

**Q.** Which cytotoxicity at 10 µM does the source give for CC(C)NC(=O)CC1CC2(CCN(S(C)(=O)=O)CC2)c2ccccc21 (stereo not drawn) here?
**A.** -2.48%

**Q.** Which cytotoxicity at 10 µM does the source give for CC(=O)NCC[C@H]1CC(C)(C)Oc2ccccc21 here?
**A.** -0.363%

**Q.** For c1ccc2c(c1)CC(n1ccnc1-c1cc3n(n1)CCCNC3)CO2 (stereo not drawn), which cytotoxicity at 10 µM is on record?
**A.** -8.26%

**Q.** Which cytotoxicity at 10 µM does the source give for COCCc1noc(CN2CC(C)(c3ccccc3)CCC2=O)n1 (stereo not drawn) here?
**A.** 3.1%

**Q.** With COc1ccc(NC2(C(=O)N3CCn4cncc4C3)CCCC2)cc1 as the compound, how does the cytotoxicity at 10 µM read?
**A.** 7.42%

**Q.** Which cytotoxicity at 10 µM does the source give for O=c1n(Cc2ccccn2)nc(C2CCNCC2)n1Cc1ccccc1 here?
**A.** 2.69%

**Q.** For CCNC(=O)[C@@H]1C[C@@H](NC(=O)c2ccc(C)s2)CN1Cc1ccccn1, which cytotoxicity at 10 µM is on record?
**A.** -3.73%

**Q.** For Cc1ccc(C(C(=O)N2CCC(Cc3noc(C)n3)CC2)N(C)C)cc1 (stereo not drawn), which cytotoxicity at 10 µM is on record?
**A.** -5.37%
